# Laboratory results: PMC11015380 (Heliyon, 2024)
# Key:
# [1] = tested on: AsPC1 (G12D); assay: WST cell viability assay, AsPC1 cells; assay type: cell-based; details: Homo sapiens, ASPC1, 72 h, read-out: IC50 AsPC1 (G12D)
# [2] = biological target: KRAS-GTP (active KRAS) in MKN1 cells (Homo sapiens, UniProt P01116); assay: GST-RBD pulldown assay, MKN1 cells; assay type: cell-based; details: MKN1, 5 or 7.5 μM, 24 h
# Summary of the method: (§1)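 AGS or MKN1 cells were exposed to DMSO or test compound (0, 5, 7.5 μM) for 24 h and lysed in 1X passive lysis buffer. Lysate (400 μg protein) was incubated overnight with glutathione–GST-RBD to capture GTP-bound KRAS. Pulled-down protein was immunoblotted with anti-KRAS antibody, and band intensity was quantified (n = 2).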
# [3] = tested on: pERK, pAKT, pS6, cleaved PARP in AGS cells; assay: Immunoblotting of KRAS downstream signals and PARP, AGS cells; assay type: cell-based; details: 5 or 7.5 μM, 24 h
# Summary of the method: (§2)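 Cells (3–5 × 10^5/well, 6-well plates) were grown overnight, then given DMSO or test compound at 5 or 7.5 μM for 24 h. Lysis was in RIPA with protease/phosphatase inhibitors, with BCA protein assay. Equal protein was run on 8–12% SDS-PAGE and transferred to nitrocellulose. Blots were blocked in 5% milk/TBST, probed overnight at 4 °C (ERK, pERK, AKT, pAKT, S6, pS6, PARP), then HRP secondary 1 h, ECL. Bands were normalised to β-actin (n = 2).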
# [4] = tested on: Hek293 (Normal); assay: WST cell viability assay, Hek293 cells; assay type: cell-based; details: Homo sapiens, HEK293, 72 h, read-out: IC50 Hek293 (Normal)
# [5] = tested on: AGS (G12D); assay: WST cell viability assay, AGS cells; assay type: cell-based; details: Homo sapiens, 72 h, read-out: IC50 AGS (G12D)
# [6] = tested on: AsPC1 tumor; assay: In vivo antitumor efficacy study, AsPC1 xenograft; set-up: species or system female BALB/c nude mice; details: 15 mg/kg i.p. once daily for 14 days
# Summary of the method: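 Female BALB/c nude mice (5–6 weeks) received 5.0 × 10^6 AsPC1 cells s.c. into the right hind flank in PBS. At tumour volume >100 mm3, mice were randomised to vehicle or test compound at 15 mg/kg i.p. once daily for 14 days (10% DMSO, 40% PEG300, 5% Tween-80, 45% saline; 200 μL/mouse). Tumours were measured by caliper thrice weekly and body weight twice weekly. TGI (%) = (1 − RTVtreatment/RTVcontrol) × 100, with RTV relative to day 0.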
# [7] = tested on: MKN1 (KRAS wild-type) cells; assay: Annexin V-FITC/PI apoptosis detection assay, MKN1 cells; assay type: cell-based; details: MKN1, 0, 2.5, and 5 μM, 24 h, flow cytometry
# Summary of the method: (§3)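 AGS or MKN1 cells were seeded at 3–5 × 10^5 cells/well in 6-well plates and grown overnight. They were treated with test compound at 0, 2.5 or 5 μM for 24 h. Cells were harvested, PBS-washed and resuspended in 1X binding buffer.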
# [8] = tested on: KRAS downstream proteins, including PARP, in MKN1 cells; assay: Immunoblotting of KRAS downstream signals and PARP, MKN1 cells; assay type: cell-based; details: MKN1, 5 or 7.5 μM, 24 h
# Summary of the method: as §2
# [9] = biological target: KRAS-GTP (active KRAS) in AGS cells (Homo sapiens, UniProt P01116, G12D); assay: GST-RBD pulldown assay, AGS cells; assay type: cell-based; details: 5 or 7.5 μM, 24 h
# Summary of the method: as §1
# [10] = tested on: AGS cells; assay: Annexin V-FITC/PI apoptosis detection assay, AGS cells; assay type: cell-based; details: AGS, 0, 2.5, and 5 μM, 24 h, flow cytometry
# Summary of the method: as §3
# [11] = tested on: SNU1197 (G12D); assay: WST cell viability assay, SNU1197 cells; assay type: cell-based; details: 72 h, read-out: IC50 SNU1197 (G12D)
Compound,IC50 [1] [µM],KRAS-GTP protein expression [2],"pERK, pAKT, and pS6 levels [3]",levels of cleaved PARP ([3]; versus DMSO-treated group),IC50 [4] [µM],IC50 [5] [µM],body weight change during treatment [6],TGI (tumor growth inhibition) ([6]; day 14) [%],apoptosis [7],"KRAS downstream proteins, including PARP, expression [8]",KRAS-GTP levels [9],proportion of early (LR) and late apoptotic (UR) cells [10],IC50 [11] [µM]
"Cl.c1ccc(CN(Cc2ccccc2)c2nc(N3CCC4(CC3)CNC4)c3ncn(Cc4ccccc4)c3n2)cc1 [PU1-1, N,N,9-tribenzyl-6-(2,7-diazaspiro[3.5]nonan-7-yl)-9H-purin-2-amine hydrogen chloride]",5.9 ± 0.3,no protein expression changes,significantly decreased,significantly increased,9.2 ± 0.2,3.2 ± 0.4,no noticeable weight loss,42,did not show significant apoptosis,no protein expression changes,significantly downregulated,increased,3.8 ± 0.8
"C#Cc1c(F)ccc2cc(O)cc(-c3ncc4c(N5CC6CCC(C5)N6)nc(OC[C@@]56CCCN5C[C@H](F)C6)nc4c3F)c12 [MRTX1133, reference compound]",0.062,,,,19.7,0.0065,,,,,,,0.037
"Cc1nc(-c2ccc(Cl)cc2)nc(N2CCC3(CC2)CNC3)c1Cc1ccccc1 [PY1-2, 7-(5-benzyl-2-(4-chlorophenyl)-6-methylpyrimidin-4-yl)-2,7-diazaspiro[3.5]nonane, 2,2,2-trifluoroacetic acid]",10.9 ± 0.4,,,,9.1 ± 0.7,3.3 ± 0.6,,,,,,,
